The term IC50 denotes the point on the concentration scale where inhibition reaches its midpoint.

Data set [1] in a line: Solubility of the compound in organic solvent. The data set is classed as physicochemical.
The nature of data set [2]: Aqueous solubility of the compound. It is filed as physicochemical. The note with it: buffer.
Data set [3] in a line: Cytotoxicity against human GM00637 cells assessed as reduction in mean cell viability after 72 hrs by MTT assay. To be noted: GM00637, 72 h. The data set is classed as cell-based. The method in brief: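 SV40-transformed normal skin fibroblasts (GM00637) in MEM Eagle–Earle BSS with 15% heat-inactivated FBS, 2 mM L-glutamine, 2× amino acids and vitamins. Seeded at 10,000 cells/well and left 24 h to adhere. Ethanol-delivered compound (1% final) for 72 h at 37 °C, 5% CO₂. MTT formazan in DMSO read at 550/690 nm. Viability relative to vehicle; IC₅₀ by nonlinear regression.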
Background: Tetrazolium dyes change colour on reduction, which living cells bring about.

`O=C1c2nc3n(c2C(=O)c2nc4n(c21)CCC4)CCC3`: the solubility result in data set [1] and in data set [2] was “Insoluble” each time.

Consider `CO[C@@]12[C@H](COC(N)=O)C3=C(C(=O)C(C)=C(N)C3=O)N1C[C@@H]1N[C@@H]12` [MITOMYCIN], for which the IC50 in data set [3] is 460 nM.

(Values after ChEMBL document CHEMBL2021842, “COMPARE analysis of the toxicity of an iminoquinone derivative of the imidazo[5,4-f]benzimidazoles with NAD(P)H:quinone oxidoreductase 1 (NQO1) activity and computational docking of quinones as NQO1 substrates” (Bioorg Med Chem, 2012).)
